In brackets after ≈: the same amount, converted by molar mass.
Legend:
[1] = system: Mus musculus; assay: Body wieght treated/body weight untreated controls of compound (10 mg/Kg) was evaluated in vivo for antitumor activity against MAC 16 in female NMRI mice on day 12; type: functional
[2] = system: Mus musculus; assay: Ability of intraperitoneally administered compound (3 mg/kg/day) to inhibit growth of human tumor xenograft GXF 97 was assessed on day 28 in nude mice; type: functional
Summary of the method: (§1)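 GXF 97 human gastric xenograft grown subcutaneously in nude mice for 24 days, then randomized; dosing began 1 day later as ip injections on days 1-4. Groups had 4-5 mice. Tumor length and width were measured. %T/C = median relative tumor size of treated / median relative tumor size of controls.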

[3] = system: A204; assay: In vitro antitumor activity against A204 rhabdomyosarcoma tumor cell line was determined; type: functional; conditions: Homo sapiens, read-out: ID50 (the source's name)
Summary of the method: (§2)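 Cell growth inhibition in vitro measured by the PIT method, with mitomycin C as positive reference.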

[4] = system: WiDr; assay: In vitro antitumor activity against WiDr colon carcinoma tumor cell line was determined; type: functional; conditions: Homo sapiens, read-out: ID50 (the source's name); summary of the method: as §2
[5] = system: Mus musculus; assay: Percentage change in body weight [(day 6 - day 1)/ day 1] for antitumor activity against P388 Leukemia in CD2 mice at fractioned dose treatment of 2 mg/Kg; type: functional
Summary of the method: (§3)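 Mouse P388 leukemia model. Drugs were given intraperitoneally, either as a single injection or once daily for 9 consecutive days (fractioned schedule). Outcomes were median survival time in days, %T/C, and % body weight change.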

[6] = system: Mus musculus; assay: Percent T/C ([…]) for antitumor activity against P388 Leukemia in CD2 mice at fractioned dose treatment of 2 mg/kg; type: functional; summary of the method: as §3
[7] = system: Mus musculus; assay: Median survival time in days for antitumor activity against P388 Leukemia in CD2 mice at single dose treatment of 12 mg/Kg
[8] = system: Mus musculus; assay: Median survival time in days for antitumor activity against P388 Leukemia in CD2 mice at single dose treatment of 8 mg/Kg
[9] = system: Mus musculus; assay: Compound (10 mg/Kg) was evaluated in vivo for antitumor activity against MAC 16 in female NMRI mice on day 12 and ratio of tumor weight of treated to that of control was determined; type: functional
[10] = system: Mus musculus; assay: Relative tumor size on day 28 was reported when compound (3 mg/kg/day) administered to inhibit growth of human tumor xenograft GXF 97 in nude mice; type: functional
Summary of the method: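 GXF 97 human gastric xenograft grown subcutaneously in nude mice for 24 days, then mice randomized; treatment began 1 day later. Fractioned ip injections on days 1-4, or single iv injection on day 1; 4-5 mice per group. Tumor size from length and width; relative tumor size (% of controls) read at day 28.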

[11] = system: Mus musculus; assay: Percentage change in body weight [(day 6 - day 1)/ day 1] for antitumor activity against P388 Leukemia in CD2 mice at fractioned dose treatment of 12 mg/kg; type: functional; conditions: in the assay text read “single dose treatment” for “fractioned dose treatment”; summary of the method: as §3
[12] = system: Mus musculus; assay: Percent inhibition of compound (10 mg/Kg) was evaluated in vivo for antitumor activity against MAC 13 in female NMRI mice on day 2; type: functional
Summary of the method: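 MAC 13 in female NMRI mice. Drugs were given in arachis oil BP by ip route on day 2 or day 29. % inhibition was derived from treated/untreated control tumor weight (volume); a negative value indicates stimulation.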

[13] = system: Mus musculus; assay: Ability of intraperitoneally administered compound (3 mg/kg/day) to inhibit growth of human tumor xenograft GXF 97 was assessed on day 21 in nude mice; type: functional; summary of the method: as §1
[14] = system: Mus musculus; assay: Mean relative body weight change of treated / mean relative body weight change of control when compound (3 mg/kg/day) administered to inhibit growth of human tumor xenograft GXF 97 was reported at day 14 in nude mice; type: functional
Summary of the method: (§4)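 GXF 97 xenograft grown subcutaneously in nude mice for 24 days, then randomized; ip dosing began 1 day later, given on days 1-4, with 4-5 mice per group. Read-out is mean relative body weight change of treated divided by mean relative body weight change of controls, in %.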

[15] = system: Mus musculus; assay: Percentage change in body weight [(day 6 - day 1)/ day 1] for antitumor activity against P388 Leukemia in CD2 mice at fractioned dose treatment of 8 mg/Kg; type: functional; conditions: in the assay text read “single dose treatment” for “fractioned dose treatment”; summary of the method: as §3
[16] = system: L1210; assay: In vitro antitumor activity against L1210 lymphocytic leukemia tumor cell line was determined; type: functional; conditions: Mus musculus, read-out: ID50 (the source's name)
Summary of the method: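 Inhibition of L1210 leukemia colony formation in vitro, with mitomycin C as positive reference.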

[17] = system: Mus musculus; assay: Ability of intraperitoneally administered compound (3 mg/kg/day) to inhibit growth of human tumor xenograft GXF 97 was assessed on day 14 in nude mice; type: functional; summary of the method: as §1
[18] = system: Mus musculus; assay: Percent T/C ([…]) for antitumor activity against P388 Leukemia in CD2 mice at fractioned dose treatment of 8 mg/Kg; type: functional; conditions: in the assay text read “single dose” for “fractioned dose”; summary of the method: as §3
[19] = system: Mus musculus; assay: Compound (10 mg/Kg) was evaluated in vivo for antitumor activity against MAC 13 in female NMRI mice on day 2 and ratio of tumor weight of treated to that of control was determined
[20] = system: Mus musculus; assay: Percent T/C ([…]) for antitumor activity against P388 Leukemia in CD2 mice at fractioned dose treatment of 12 mg/kg; type: functional; conditions: in the assay text read “single dose” for “fractioned dose”; summary of the method: as §3
[21] = system: Mus musculus; assay: Median survival time in days for antitumor activity against P388 Leukemia in CD2 mice at fractioned dose treatment of 2 mg/kg; type: functional
Summary of the method: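 P388 leukemia-bearing mice were dosed intraperitoneally once daily for 9 consecutive days (fractioned schedule). The read-out was median survival time in days, reported alongside %T/C and % body weight change.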

[22] = system: Mus musculus; assay: Mean relative body weight change of treated / mean relative body weight change of control when compound (3 mg/kg/day) administered to inhibit growth of human tumor xenograft GXF 97 was reported at day 28 in nude mice; type: functional; summary of the method: as §4
[23] = system: Mus musculus; assay: Body wieght treated/body weight untreated controls of compound (10 mg/Kg) was evaluated in vivo for antitumor activity against MAC 16 in female NMRI mice on day 4; type: functional
[24] = system: Mus musculus; assay: Compound (10 mg/Kg) was evaluated in vivo for antitumor activity against MAC 16 in female NMRI mice on day 4 and ratio of tumor weight of treated to that of control was determined; type: functional
[25] = system: Mus musculus; assay: Mean relative body weight change of treated / mean relative body weight change of control when compound (3 mg/kg/day) administered to inhibit growth of human tumor xenograft GXF 97 was reported at day 21 in nude mice; type: functional; summary of the method: as §4

COC1=CC(=O)c2c(c(COC(C)=O)c3n2CCC3OC(C)=O)C1=O (stereo not given)
BW [1]: 81% | T/C [2]: 31.7% | IC50 [3]: 0.008 µg/mL (≈ 0.023 µM) | IC50 [4]: 0.037 µg/mL (≈ 0.107 µM) | BWC [5]: -20.9% | T/C [6]: 109% | MST [7]: 10 days | MST [8]: 11 days | T/C [9]: 104% | Relative TS [10]: 210.1% | BWC [11]: -1.8% | I [12]: -52% | T/C [13]: 31.7% | BWC [14]: 89.6% | BWC [15]: -2% | IC50 [16]: 0.495 µg/mL (≈ 1.43 µM) | T/C [17]: 39.3% | T/C [18]: 100% | T/C [19]: 152% | T/C [20]: 91% | MST [21]: 12 days | BWC [22]: 87.1% | BW [23]: 105% | T/C [24]: 99% | BWC [25]: 86.5%
